Assay results taken from ChEMBL document CHEMBL1649247, “Fluoroquinolone resistance in Mycobacterium tuberculosis and mutations in gyrA and gyrB” (2009).
In brackets after ≈: the same amount, converted by molar mass. Activity calls are given as the source filed them. No cut-off for these calls is given here.

Experiments:
[1] = test system: Mycobacterium tuberculosis; assay: Antimycobacterial activity against multidrug-resistant Mycobacterium tuberculosis 08-0797 harboring gyrA Ala90Val mutant gene by resazurin microtiter assay; format: functional
Outline: (§1)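 MIC was read by resazurin microtiter assay against ofloxacin, moxifloxacin and gatifloxacin. Isolates were used as fresh Löwenstein-Jensen subcultures kept at 37°C for no longer than 4 weeks.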

[2] = test system: Mycobacterium tuberculosis; assay: Antimycobacterial activity against Mycobacterium tuberculosis 02-1975 harboring gyrA Asp94Gly mutant gene by resazurin microtiter assay; format: functional
Outline: (§2)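 Isolates taken from fresh Löwenstein-Jensen subcultures grown at 37°C for at most 4 weeks. Drug stocks 1 mg/ml in 0.1 N NaOH, filter sterilized, stored at −20°C less than 2 months. MIC read by resazurin microtiter assay following a previously described protocol.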

[3] = test system: Mycobacterium tuberculosis; assay: Antimycobacterial activity against multidrug-resistant Mycobacterium tuberculosis 01-2614 harboring gyrA Asp94Gly mutant gene by resazurin microtiter assay; format: functional; outline: as §2
[4] = test system: Mycobacterium tuberculosis; assay: Antimycobacterial activity against multidrug-resistant Mycobacterium tuberculosis 08-0744 harboring gyrA Asp94Tyr mutant gene by resazurin microtiter assay; format: functional; outline: as §1
[5] = test system: Mycobacterium tuberculosis; assay: Antimycobacterial activity against Mycobacterium tuberculosis 04-0649 harboring gyrA Asp94Asn mutant gene by resazurin microtiter assay; format: functional; outline: as §2
[6] = test system: Mycobacterium tuberculosis; assay: Antimycobacterial activity against multidrug-resistant Mycobacterium tuberculosis 02-2399 harboring gyrA Asp94Tyr mutant gene by resazurin microtiter assay; format: functional; outline: as §2
[7] = test system: Mycobacterium tuberculosis; assay: Antimycobacterial activity against multidrug-resistant Mycobacterium tuberculosis 02-0319 harboring gyrA Asp94Ala mutant gene by resazurin microtiter assay; format: functional; outline: as §2
[8] = test system: Mycobacterium tuberculosis; assay: Antimycobacterial activity against multidrug-resistant Mycobacterium tuberculosis 04-0519 harboring gyrA Ala90Val and Asp94Asn mutant gene by resazurin microtiter assay; format: functional; outline: as §1
[9] = test system: Mycobacterium tuberculosis; assay: Antimycobacterial activity against Mycobacterium tuberculosis 08-0787 harboring gyrA Asp94His mutant gene and deletion of codons 678 and 679 in gyrB mutant gene by resazurin microtiter assay; format: functional; outline: as §2
[10] = test system: Mycobacterium tuberculosis; assay: Antimycobacterial activity against multidrug-resistant Mycobacterium tuberculosis 01-2834 by resazurin microtiter assay; format: functional; outline: as §2
[11] = test system: Mycobacterium tuberculosis; assay: Antimycobacterial activity against multidrug-resistant Mycobacterium tuberculosis 08-0794 harboring gyrA Thr80Ala mutant gene by resazurin microtiter assay; format: functional; outline: as §1
[12] = test system: Mycobacterium tuberculosis; assay: Antimycobacterial activity against Mycobacterium tuberculosis 08-0815 harboring gyrA Thr80Ala and Ala90Gly mutant gene by resazurin microtiter assay; format: functional; outline: as §2
[13] = test system: Mycobacterium tuberculosis; assay: Antimycobacterial activity against multidrug-resistant Mycobacterium tuberculosis 03-0738 harboring gyrA Ala90Val mutant gene assessed as microbial susceptibility by agar proportion method; format: functional, organism-based
Outline: (§3)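 Clinical isolates freshly subcultured on Löwenstein-Jensen medium at 37°C for no more than 4 weeks. Susceptibility by standard proportion method on 7H11 agar at breakpoints of 2 mg/liter ofloxacin and 0.5 mg/liter moxifloxacin and gatifloxacin. Drug stocks 1 mg/ml in 0.1 N NaOH, filter sterilized, held at −20°C under 2 months. Isolates scored susceptible or resistant.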

[14] = test system: Mycobacterium tuberculosis; assay: Antimycobacterial activity against multidrug-resistant Mycobacterium tuberculosis 01-0930 harboring gyrA Ala90Val mutant gene assessed as microbial susceptibility by agar proportion method; format: functional, organism-based
Outline: (§4)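 Clinical isolates freshly subcultured on Löwenstein-Jensen medium, held at 37°C no longer than 4 weeks. Fluoroquinolone stocks 1 mg/ml in 0.1 N NaOH, filter sterilized, kept at −20°C under 2 months. Standard proportion method on 7H11 agar; breakpoints 2 mg/liter ofloxacin, 0.5 mg/liter moxifloxacin and gatifloxacin; scored susceptible or resistant.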

[15] = test system: Mycobacterium tuberculosis; assay: Antimycobacterial activity against multidrug-resistant Mycobacterium tuberculosis 08-0790 harboring gyrA Ala90Val mutant gene assessed as microbial susceptibility by agar proportion method; format: functional, organism-based; outline: as §3
[16] = test system: Mycobacterium tuberculosis; assay: Antimycobacterial activity against multidrug-resistant Mycobacterium tuberculosis 08-0797 harboring gyrA Ala90Val mutant gene assessed as microbial susceptibility by agar proportion method; format: functional, organism-based; outline: as §3
[17] = test system: Mycobacterium tuberculosis; assay: Antimycobacterial activity against multidrug-resistant Mycobacterium tuberculosis 99-1914 harboring gyrA Asp94Gly mutant gene assessed as microbial susceptibility by agar proportion method; format: functional, organism-based; outline: as §3
[18] = test system: Mycobacterium tuberculosis; assay: Antimycobacterial activity against multidrug-resistant Mycobacterium tuberculosis 01-2230 harboring gyrA Asp94Gly mutant gene assessed as microbial susceptibility by agar proportion method; format: functional, organism-based; outline: as §4
[19] = test system: Mycobacterium tuberculosis; assay: Antimycobacterial activity against multidrug-resistant Mycobacterium tuberculosis 08-0744 harboring gyrA Asp94Tyr mutant gene assessed as microbial susceptibility by agar proportion method; format: functional, organism-based; outline: as §3
[20] = test system: Mycobacterium tuberculosis; assay: Antimycobacterial activity against multidrug-resistant Mycobacterium tuberculosis 08-0821 harboring gyrA Asp94Tyr mutant gene assessed as microbial susceptibility by agar proportion method; format: functional, organism-based; outline: as §3
[21] = test system: Mycobacterium tuberculosis; assay: Antimycobacterial activity against Mycobacterium tuberculosis 04-0649 harboring gyrA Asp94Asn mutant gene assessed as microbial susceptibility by agar proportion method; format: functional, organism-based; outline: as §4
[22] = test system: Mycobacterium tuberculosis; assay: Antimycobacterial activity against multidrug-resistant Mycobacterium tuberculosis 02-2399 harboring gyrA Asp94Tyr mutant gene assessed as microbial susceptibility by agar proportion method; format: functional, organism-based; outline: as §4
[23] = test system: Mycobacterium tuberculosis; assay: Antimycobacterial activity against multidrug-resistant Mycobacterium tuberculosis 04-0519 harboring gyrA Ala90Val and Asp94Asn mutant gene assessed as microbial susceptibility by agar proportion method; format: functional, organism-based; outline: as §3
[24] = test system: Mycobacterium tuberculosis; assay: Antimycobacterial activity against Mycobacterium tuberculosis 08-0745 harboring gyrA Asp89Asn mutant gene assessed as microbial susceptibility by agar proportion method; format: functional, organism-based; outline: as §4
[25] = test system: Mycobacterium tuberculosis; assay: Antimycobacterial activity against multidrug-resistant Mycobacterium tuberculosis 02-1234 harboring gyrA Asn533Thr gyrB mutant gene assessed as microbial susceptibility by agar proportion method; format: functional, organism-based; outline: as §4
[26] = test system: Mycobacterium tuberculosis; assay: Antimycobacterial activity against multidrug-resistant Mycobacterium tuberculosis 01-2834 by agar proportion method; format: functional, organism-based; outline: as §4
[27] = test system: Mycobacterium tuberculosis; assay: Antimycobacterial activity against Mycobacterium tuberculosis 00-0715 harboring gyrA Ala90Val mutant gene by resazurin microtiter assay; format: functional; outline: as §2
[28] = test system: Mycobacterium tuberculosis; assay: Antimycobacterial activity against multidrug-resistant Mycobacterium tuberculosis 03-0738 harboring gyrA Ala90Val mutant gene by resazurin microtiter assay; format: functional; outline: as §1
[29] = test system: Mycobacterium tuberculosis; assay: Antimycobacterial activity against multidrug-resistant Mycobacterium tuberculosis 01-1647 harboring gyrA Ala90Val mutant gene by resazurin microtiter assay; format: functional; outline: as §2
[30] = test system: Mycobacterium tuberculosis; assay: Antimycobacterial activity against multidrug-resistant Mycobacterium tuberculosis 08-0757 harboring gyrA Ala90Val mutant gene by resazurin microtiter assay; format: functional; outline: as §1

Compound	MIC [1] [µg/mL]	MIC [2] [µg/mL]	MIC [3] [µg/mL]	MIC [5] [µg/mL]	MIC [6] [µg/mL]	MIC [7] [µg/mL]	MIC [8] [µg/mL]	MIC [9] [µg/mL]	MIC [10] [µg/mL]	MIC [11]	MIC [12]	Activity [13]	Activity [14]	Activity [15]	Activity [16]	Activity [17]	Activity [18]	Activity [19]	Activity [20]	Activity [21]	other results
CC1COc2c(N3CCN(C)CC3)c(F)cc3c(=O)c(C(=O)O)cn1c23 (stereo not drawn) [OFLOXACIN]	4 (≈ 11.1 µM)	8 (≈ 22.1 µM)	16 (≈ 44.3 µM)	16 (≈ 44.3 µM)	4 (≈ 11.1 µM)	4 (≈ 11.1 µM)	>32	4 (≈ 11.1 µM)	4 (≈ 11.1 µM)	0.5 µg/mL (≈ 1.38 µM)	<=0.25 mg/L	inactive	inactive	inactive	inactive	inactive	inactive	inactive	inactive	inactive	MIC [4]: 8 µg/mL (≈ 22.1 µM); Activity [22]: inactive; Activity [23]: inactive; Activity [24]: inactive; Activity [25]: Active; Activity [26]: inactive; MIC [27]: 4 µg/mL (≈ 11.1 µM); MIC [28]: 4 µg/mL (≈ 11.1 µM); MIC [29]: 4 µg/mL (≈ 11.1 µM); MIC [30]: 8 µg/mL (≈ 22.1 µM)
COc1c(N2C[C@@H]3CCCN[C@@H]3C2)c(F)cc2c(=O)c(C(=O)O)cn(C3CC3)c12 [MOXIFLOXACIN]	1 (≈ 2.49 µM)	2 (≈ 4.98 µM)	2 (≈ 4.98 µM)	4 (≈ 9.96 µM)	0.5 (≈ 1.25 µM)	0.5 (≈ 1.25 µM)	>8	2 (≈ 4.98 µM)	1 (≈ 2.49 µM)	<=0.125 mg/L	<=0.125 mg/L	inactive	inactive	inactive	inactive	inactive	inactive	inactive	inactive	inactive	Activity [22]: inactive; Activity [23]: inactive; Activity [24]: inactive; Activity [25]: inactive; Activity [26]: inactive; MIC [27]: 0.5 µg/mL (≈ 1.25 µM); MIC [28]: 0.25 µg/mL (≈ 0.623 µM); MIC [29]: 0.5 µg/mL (≈ 1.25 µM)
COc1c(N2CCNC(C)C2)c(F)cc2c(=O)c(C(=O)O)cn(C3CC3)c12 (stereo not drawn) [GATIFLOXACIN]	0.5 (≈ 1.33 µM)	1 (≈ 2.66 µM)	1 (≈ 2.66 µM)	1 (≈ 2.66 µM)	0.25 (≈ 0.666 µM)	0.25 (≈ 0.666 µM)	>4	1 (≈ 2.66 µM)	0.5 (≈ 1.33 µM)	<=0.062 mg/L	<=0.062 mg/L	inactive	inactive	inactive	inactive	inactive	inactive	inactive	inactive	inactive	MIC [4]: 1 µg/mL (≈ 2.66 µM); Activity [22]: inactive; Activity [23]: inactive; Activity [24]: inactive; Activity [25]: inactive; Activity [26]: inactive; MIC [27]: 0.5 µg/mL (≈ 1.33 µM); MIC [28]: 0.25 µg/mL (≈ 0.666 µM); MIC [29]: 0.5 µg/mL (≈ 1.33 µM); MIC [30]: 1 µg/mL (≈ 2.66 µM)
